Screening data deposited in PubChem BioAssay by several laboratories.
An excerpt weighted towards active compounds, which were near 2.2% of everything screened.
APJ antag: antagonists of human apelin receptor APJ, primary screen, CHO-K1 cells, beta-arrestin complementation, luminescence. P35414. inhibition, % at 20 µM. 330,000 compounds, 0.32% hits;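 active = inhibition above about 40% at 20 µM, limit read from the data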;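 note: cells challenged with 10 nM apelin-13 agonist together with compound; plate controls were apelin-13 plus DMSO wells for no effect and DMSO wells lacking apelin-13 for full effect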
Target sequence (P35414 whole entry, looked up): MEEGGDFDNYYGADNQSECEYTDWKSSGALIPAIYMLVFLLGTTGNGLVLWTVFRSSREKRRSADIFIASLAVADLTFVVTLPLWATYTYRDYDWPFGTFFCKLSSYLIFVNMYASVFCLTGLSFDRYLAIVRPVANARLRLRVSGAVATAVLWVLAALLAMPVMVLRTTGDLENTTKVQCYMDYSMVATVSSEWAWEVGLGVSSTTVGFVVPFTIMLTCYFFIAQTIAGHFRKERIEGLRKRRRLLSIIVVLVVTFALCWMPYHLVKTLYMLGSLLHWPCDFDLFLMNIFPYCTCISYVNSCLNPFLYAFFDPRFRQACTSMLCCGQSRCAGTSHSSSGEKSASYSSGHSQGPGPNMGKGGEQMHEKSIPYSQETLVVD
APJ ag: agonists of human apelin receptor APJ, primary screen, CHO-K1 cells, PathHunter beta-arrestin, luminescence. P35414. 0% DMSO wells, 100% apelin. 330,000 compounds, 0.11% hits. AID 2520, 2010. activation, % at 20 µM;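 active = activation more than six SD over the plate average, tested at 20 µM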;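 note: 0% = DMSO alone and 100% = apelin-13 at 10 nM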
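Assay system: CHO-K1 APJ beta-arrestin complementation cell line / Compound: single test compound dose, 20 µM final, 1% DMSO / Times: overnight seeding, 90 min compound at 25 °C, 1 h detection / Technique: beta-gal luminescence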
CCR6 antag: CCR6 receptor antagonists, primary screen, cell-based, CHO-K1, luminescence, beta-arrestin, uHTS; C-C chemokine receptor type 6 (Homo sapiens), P51684; CHO-K1 CCR6 PathHunter beta-arrestin, CCL20-stimulated; inhibition, % at 20 µM; 340,000 compounds, 0.49% hits; AID 493098, 2011;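 active = compounds whose inhibition of the agonist-driven luminescence signal at 20 µM reaches about 50%, limit read from the data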;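 note: cells stimulated with CCL20 at 14 nM final; plate controls were DMSO with CCL20 for no effect and DMSO without agonist for full effect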
EBI2 antag: EBI2 receptor antagonists, beta-arrestin recruitment, primary screen, cell-based, luminescence, 7a,25-OHC stimulation, uHTS; 7a,25-OHC stimulated; inhibition, % at 5 µM; 360,000 compounds, 0.81% hits; AID 651636, 2012; in the data active = inhibition above about 38%;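 note: enzyme fragment complementation signal reports receptor beta-arrestin coupling in cells; 0% = agonist plus DMSO wells and 100% = wells without agonist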
Target sequence (P32249 whole entry, looked up, the tested form may be a part): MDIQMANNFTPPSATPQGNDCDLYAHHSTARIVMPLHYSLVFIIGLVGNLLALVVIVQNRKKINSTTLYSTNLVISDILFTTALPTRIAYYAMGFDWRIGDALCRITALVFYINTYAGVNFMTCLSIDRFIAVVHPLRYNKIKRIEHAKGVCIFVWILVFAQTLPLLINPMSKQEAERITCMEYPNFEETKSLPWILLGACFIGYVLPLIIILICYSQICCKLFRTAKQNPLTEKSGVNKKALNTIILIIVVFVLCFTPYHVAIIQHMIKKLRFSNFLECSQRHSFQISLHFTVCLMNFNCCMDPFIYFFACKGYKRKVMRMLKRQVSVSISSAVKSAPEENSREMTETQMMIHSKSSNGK
CXCR6 inh: CXCR6 receptor inhibitors, primary screen, cell-based, beta-arrestin, luminescence, CHO-K1 PathHunter, 1536-well; C-X-C chemokine receptor type 6 (Homo sapiens), O00574; inhibition, % at 20 µM; 360,000 compounds, 0.36% hits; AID 602244, 2012; in the data active = inhibition above about 34%, passing the limit was not always enough;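 note: antagonist mode with CXCL16 agonist at 10 nM final; 0% = 10 nM CXCL16 with DMSO and 100% = unstimulated wells without agonist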
HTR2A ag: mouse Htr2a agonists via beta-arrestin recruitment, primary screen, cell-based, luminescence. 5-hydroxytryptamine receptor 2A (Mus musculus), P35363. CHO-K1 mHTR2A beta-arrestin complementation; percent of 30 µM serotonin response. activation, % at 7.6 µM. 360,000 compounds, 0.66% hits. AID 624169, 2012;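 active = activation above a run cutoff, the mean activation of all tested compounds plus 3 SD, cut at about 14% in these data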;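 note: 0% = plate median of compound wells and 100% = 30 µM serotonin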
EBI2 antag conf: EBI2 antagonist hit retest, beta-arrestin, confirmation, cell-based, single concentration, luminescence, 7a,25-OHC stimulation | shares compounds with EBI2 antag | 7a,25-OHC antagonism | inhibition, % at 5 µM | 2,400 compounds, 29% hits;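 active = inhibition of at least 50%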
EBI2 ag: EBI2 agonist activity of antagonist hits, confirmation, counter-screen for EBI2 antagonist project, cell-based, single concentration, agonist mode, luminescence; shares compounds with EBI2 antag; 2,400 tested, under 10 active; activation, % at 5 µM; EBI2-expressing cells, 60 min; 0% vehicle, 100% 7α,25-dihydroxycholesterol control; AID 652000, 2013;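 active = activation of at least 50%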
bGal cs: E. coli beta-galactosidase enzyme inhibition, confirmation, counter-screen for EBI2 antagonist project, biochemical, luminescence, single concentration | purified beta-galactosidase, luminescent Galacton Star, 15 min | inhibition, % at 5 µM | 2,400 compounds, 1% hits | shares compounds with EBI2 antag;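 active = replicate-average signal at least 3 plate SD below neutral wells, shown as high inhibition, flagging enzyme-inhibiting false positives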;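 note: 0% = DMSO wells with enzyme and 100% = wells lacking enzyme; higher means stronger loss of beta-gal luminescence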
The depositor's hits bear a star; · = not tested or not shown.

SMILES	APJ antag	APJ ag	CCR6 antag	EBI2 antag	CXCR6 inh	HTR2A ag	EBI2 antag conf	EBI2 ag	bGal cs
Cc1sc(NC(=O)c2ccco2)c(CN2CCCCC2)c1C	-4.1	-5.4	25.7	-1.6	-4.7	-2.7	·	·	·
CC(=O)N1CCc2cc(S(=O)(=O)C(C)CC(=O)NCc3ccco3)ccc21 (stereo not given)	·	·	·	-10.8	2.7	2.2	·	·	·
Cc1cc(Cl)c2oc(C(=O)N3CCOCC3)c(C)c2c1	·	·	·	-3.4	9.5	0.4	·	·	·
Cc1sc(NC(=O)c2ccco2)c(CN2CCN(c3ccccc3)CC2)c1C	3.6	-1.8	1.5	39.8*	0.1	-6.8	15.8	-1.5	-10.7
CCOc1ccc(N2CSC(=S)N(c3ccc(OCC)cc3)C2)cc1	5.0	-4.4	8.3	61.9*	6.0	1.9	16.8	-0.7	0.8
CCN(CC(=O)NCc1ccc(Cl)cc1)C(=O)c1ccc2cc(OC)ccc2c1	4.9	2.0	17.5	68.3*	3.5	0.2	52.5*	0.1	-5.2
NNc1nc(-c2ccccc2)c2cc(Br)ccc2n1	31.8	-6.9	22.0	4.1	-18.6	6.6	·	·	·
CSc1ccc(/C=C/C(=O)N2CCCN(C)CC2)cc1	-2.2	-4.8	-5.8	87.0*	-5.9	-2.4	57.3*	-1.1	-14.1
Cc1cccc2c1-c1sc(C(=O)N3CCCCC3)cc1CO2	8.1	-3.5	16.0	77.6*	-12.5	-0.5	71.1*	0.1	3.8
COc1ccc(C2CCCN2C(=O)Nc2ccc(Cl)cc2)cc1OC (stereo not given)	0.4	-2.0	11.2	59.0*	-6.4	-3.8	48.5	0.7	6.2
COc1c(C)cc(C(O)c2ncc(-c3ccc(C(F)(F)F)cc3)[nH]2)cc1C (stereo not given)	·	·	·	9.0	-6.8	-0.5	·	·	·
CC(=O)Nc1nc(C)c(-c2csc(Nc3cccc([N+](=O)[O-])c3)n2)s1	20.0	-2.3	20.7	22.8	5.3	-0.6	·	·	·
COc1ccc(C2=CC(=O)C[C@H](c3ccc(Cl)cc3)C2)cc1	16.6	0.0	19.6	49.8*	-2.9	-1.0	58.8*	-2.1	-4.3
Fc1ccc(-c2nc3c4ccccc4ccn3c2Cc2ccsc2)cc1	·	·	·	7.0	-2.6	-8.4	·	·	·
CCOC(=O)c1[nH]c2ccc(OCC)cc2c1CCCN1C(=O)c2ccccc2C1=O	1.8	-1.6	19.6	45.9*	4.5	0.2	44.6	0.0	7.6
Cc1ccc(CNC(=O)c2cc(-c3cc(C)cc(C)c3O)n[nH]2)cc1	2.5	-1.0	8.1	34.5	-3.8	-7.5	·	·	·
CCc1nc2ccc(C(=O)Nc3cc(-c4ccccc4)ccc3OC)cn2c1N(C)C(=O)c1cccc(OC)c1	·	·	·	42.9*	11.0	1.8	15.8	-0.7	-14.1
O=c1c2oc3ccccc3c2ncn1Cc1cccc(Cl)c1	8.6	-3.7	3.7	48.5*	-3.7	8.6	10.0	1.2	5.1
CN1CCN(C(=O)/C=C/c2ccccc2)CC1	12.3	-0.2	-0.9	44.8*	4.1	1.5	9.6	-1.3	-6.4
Cc1cc(Br)cn2c(Cc3ccsc3)c(-c3cccc(Br)c3)nc12	·	·	·	18.5	6.3	3.6	·	·	·
O=C1S/C(=C\c2ccc(O)c([N+](=O)[O-])c2)C(=O)N1c1ccccc1Cl	32.8	-4.2	30.3	3.9	38.0	-3.5	·	·	·
CCOC(=O)[C@]12CCC=C1N(Cc1ccc3c(c1)OCO3)C(=O)[C@H](CC(=O)NCc1ccc(C)o1)C2	·	·	·	-5.8	-0.1	4.8	·	·	·
CCOC(=O)C1CCN(C(=O)c2cc3cc(C)ccc3[nH]2)CC1	12.0	-2.2	9.6	84.5*	-2.3	-3.4	67.0*	-1.2	-5.7
O=C(/C=C/c1ccc(N2CCC(c3ccccc3)=N2)cc1)c1ccccc1	5.4	-2.2	11.0	·	·	·	·	·	·
OCc1cccc(-c2csc(C(O)c3ccco3)n2)c1 (stereo not given)	·	·	·	0.0	2.6	1.0	·	·	·
SMILES	APJ antag	APJ ag	CCR6 antag	EBI2 antag	CXCR6 inh	HTR2A ag	EBI2 antag conf	EBI2 ag	bGal cs
COc1ccc(NC(=S)N(CCC(C)C)C2CCN(C(C)C)CC2)cc1	13.9	-4.3	14.8	33.4	8.0	7.3	·	·	·
Cc1cccc(C)c1NC(=O)C1(C)CN(S(C)(=O)=O)CC(=O)N1Cc1ccco1 (stereo not given)	·	·	·	-6.2	·	-2.7	·	·	·
Cc1ccc2c(c1)C(=O)C(=O)N2c1ccc(C(F)(F)F)cc1	17.2	-6.6	8.8	-7.7	18.4	-0.2	·	·	·
CCOC(=O)CN1CCC(c2cc(-c3ccc(Cl)cc3)n[nH]2)CC1	10.0	-0.4	9.9	39.9*	3.9	-13.3	36.7	-2.0	-5.4
Cc1ccc(-c2cc3nc(-c4ccccc4)cc(NCCCO)n3n2)cc1	·	·	·	47.1*	5.5	8.6	35.5	-0.5	-10.5
CC(C)NC(=O)C1(C)CCN1Cc1ccc(Cl)cc1 (stereo not given)	·	·	·	-1.6	5.1	0.4	·	·	·
O=C(Nc1cccc(Cl)c1)N1CCN(C/C=C/c2ccccc2)CC1	-6.6	0.3	12.1	54.7*	-8.1	-6.7	41.2	0.0	-6.3
C=CCN1C(=O)NC(c2ccc(OC)cc2)(C(F)(F)F)S/C1=C(\C#N)c1nnc(N2CCOCC2)n1-c1ccccc1 (stereo not given)	-7.1	-4.0	-3.4	68.0*	-2.2	5.3	68.7*	0.4	5.6
COc1ccccc1Cc1c(-c2ccc(OC)c(OC)c2)nc2cc(C)c(Br)c(C)n12	·	·	·	13.9	9.5	-1.3	·	·	·
Cc1ccccc1CN1C(=O)CN(S(C)(=O)=O)CC1(C)C(=O)NCc1ccccc1 (stereo not given)	·	·	·	-6.1	·	9.2	·	·	·
COc1ccc(C(=O)C(=O)N2CCC(c3ccccc3)CC2)cn1	·	·	·	42.9*	·	-0.4	23.3	0.8	5.7
Cc1ccc(OCC(=O)N2CCN(C(=O)c3cccc(F)c3)CC2)cc1	9.5	-2.0	1.9	84.5*	2.0	-3.0	48.6	1.8	5.4
